Reference: ChEMBL document CHEMBL1154235, “Rational design and semisynthesis of betulinic acid analogues as potent topoisomerase inhibitors” (J Nat Prod, 2009)
Calls of active or inactive are those of the source. The calls are words filed in the database; no cut-off is given here.

Legend:
[1] = tested on: MDA-MB-231; assay: Antiproliferative activity against human MDA-MB-231 cells after 3 days by MTT assay; format: functional, cell-based; settings: MDA-MB-231, 72 h
Procedure, shortened: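 MDA-MB-231 cells kept in RPMI 1640 with 10% heat-inactivated FBS and 25 mM HEPES at 37 °C in 5% CO2. Plated at about 15 000/well and preincubated 1 day, then exposed to compound for 3 days at 37 °C, with doses in triplicate. MTT added for 4 h, formazan dissolved in detergent overnight at room temperature in the dark, OD read at 580 nm against a cell-free blank. Cell numbers from a calibration curve; IC50 from dose-response curves.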

[2] = tested on: HCT-116; assay: Antiproliferative activity against human HCT116 cells after 3 days by XTT assay; format: functional, cell-based; settings: HCT-116, 72 h
Procedure, shortened: (§1)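 Cells plated at 4000/well and grown 1 day at 37 °C, then exposed to a range of drug concentrations for 3 more days. Read-out by XTT tetrazolium reduction on a plate reader. Each concentration run in triplicate. IC50 taken from a linear-quadratic fit. Assays repeated two or three times and reported as mean ± SE. HCT-116 kept in modified McCoy's 5a and SW948 in Leibovitz's L-15, each with 10% heat-inactivated FBS and 2 mM L-glutamine.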

[3] = target: T1, DNA topoisomerase 1 (Homo sapiens) (UniProt P11387); assay: Inhibition of topoisomerase 1 catalytic activity assessed as relaxation of supercoiled plasmid DNA at 100 uM after 30 mins by agarose gel electrophoresis
T1 sequence (whole entry): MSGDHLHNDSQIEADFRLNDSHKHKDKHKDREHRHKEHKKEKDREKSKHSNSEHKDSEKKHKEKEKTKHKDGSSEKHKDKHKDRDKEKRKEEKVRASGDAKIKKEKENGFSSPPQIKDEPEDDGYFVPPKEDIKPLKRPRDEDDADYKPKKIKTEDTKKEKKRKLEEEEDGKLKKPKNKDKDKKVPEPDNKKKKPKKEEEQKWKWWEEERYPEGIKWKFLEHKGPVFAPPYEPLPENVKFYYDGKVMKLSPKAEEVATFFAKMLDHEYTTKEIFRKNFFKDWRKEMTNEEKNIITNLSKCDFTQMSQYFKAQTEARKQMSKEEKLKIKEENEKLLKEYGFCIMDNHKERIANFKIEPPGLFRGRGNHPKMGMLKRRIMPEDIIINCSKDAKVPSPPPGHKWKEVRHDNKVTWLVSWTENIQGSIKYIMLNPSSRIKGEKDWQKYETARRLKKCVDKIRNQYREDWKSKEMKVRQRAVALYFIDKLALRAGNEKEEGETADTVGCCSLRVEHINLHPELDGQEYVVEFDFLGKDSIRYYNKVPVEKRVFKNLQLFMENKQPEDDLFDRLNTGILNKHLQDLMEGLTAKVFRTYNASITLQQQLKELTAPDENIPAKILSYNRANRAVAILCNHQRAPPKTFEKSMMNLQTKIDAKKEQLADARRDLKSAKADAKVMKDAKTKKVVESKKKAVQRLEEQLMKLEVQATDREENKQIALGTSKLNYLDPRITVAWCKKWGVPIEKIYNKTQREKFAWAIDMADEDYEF
Procedure, shortened: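 Compound at 100 µM final with topoisomerase I (2U), 37 °C 30 min. Stopped with 1% SDS, proteinase K digestion, 1% agarose TAE gel, ethidium bromide stain, imaging quantitation. Scored 0 to 3+ against camptothecin.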

[4] = tested on: SW948; assay: Antiproliferative activity against human SW948 cells after 3 days by XTT assay; format: functional, cell-based; settings: SW948, 72 h; procedure, shortened: as §1
[5] = target: DNA topoisomerase 2-alpha (Homo sapiens) (UniProt P11388); assay: Inhibition of topoisomerase 2 alpha catalytic activity assessed as decatenation of kinetoplast DNA at 100 uM after 15 mins by agarose gel electrophoresis
DNA topoisomerase 2-alpha (Homo sapiens), sequence (P11388 whole entry): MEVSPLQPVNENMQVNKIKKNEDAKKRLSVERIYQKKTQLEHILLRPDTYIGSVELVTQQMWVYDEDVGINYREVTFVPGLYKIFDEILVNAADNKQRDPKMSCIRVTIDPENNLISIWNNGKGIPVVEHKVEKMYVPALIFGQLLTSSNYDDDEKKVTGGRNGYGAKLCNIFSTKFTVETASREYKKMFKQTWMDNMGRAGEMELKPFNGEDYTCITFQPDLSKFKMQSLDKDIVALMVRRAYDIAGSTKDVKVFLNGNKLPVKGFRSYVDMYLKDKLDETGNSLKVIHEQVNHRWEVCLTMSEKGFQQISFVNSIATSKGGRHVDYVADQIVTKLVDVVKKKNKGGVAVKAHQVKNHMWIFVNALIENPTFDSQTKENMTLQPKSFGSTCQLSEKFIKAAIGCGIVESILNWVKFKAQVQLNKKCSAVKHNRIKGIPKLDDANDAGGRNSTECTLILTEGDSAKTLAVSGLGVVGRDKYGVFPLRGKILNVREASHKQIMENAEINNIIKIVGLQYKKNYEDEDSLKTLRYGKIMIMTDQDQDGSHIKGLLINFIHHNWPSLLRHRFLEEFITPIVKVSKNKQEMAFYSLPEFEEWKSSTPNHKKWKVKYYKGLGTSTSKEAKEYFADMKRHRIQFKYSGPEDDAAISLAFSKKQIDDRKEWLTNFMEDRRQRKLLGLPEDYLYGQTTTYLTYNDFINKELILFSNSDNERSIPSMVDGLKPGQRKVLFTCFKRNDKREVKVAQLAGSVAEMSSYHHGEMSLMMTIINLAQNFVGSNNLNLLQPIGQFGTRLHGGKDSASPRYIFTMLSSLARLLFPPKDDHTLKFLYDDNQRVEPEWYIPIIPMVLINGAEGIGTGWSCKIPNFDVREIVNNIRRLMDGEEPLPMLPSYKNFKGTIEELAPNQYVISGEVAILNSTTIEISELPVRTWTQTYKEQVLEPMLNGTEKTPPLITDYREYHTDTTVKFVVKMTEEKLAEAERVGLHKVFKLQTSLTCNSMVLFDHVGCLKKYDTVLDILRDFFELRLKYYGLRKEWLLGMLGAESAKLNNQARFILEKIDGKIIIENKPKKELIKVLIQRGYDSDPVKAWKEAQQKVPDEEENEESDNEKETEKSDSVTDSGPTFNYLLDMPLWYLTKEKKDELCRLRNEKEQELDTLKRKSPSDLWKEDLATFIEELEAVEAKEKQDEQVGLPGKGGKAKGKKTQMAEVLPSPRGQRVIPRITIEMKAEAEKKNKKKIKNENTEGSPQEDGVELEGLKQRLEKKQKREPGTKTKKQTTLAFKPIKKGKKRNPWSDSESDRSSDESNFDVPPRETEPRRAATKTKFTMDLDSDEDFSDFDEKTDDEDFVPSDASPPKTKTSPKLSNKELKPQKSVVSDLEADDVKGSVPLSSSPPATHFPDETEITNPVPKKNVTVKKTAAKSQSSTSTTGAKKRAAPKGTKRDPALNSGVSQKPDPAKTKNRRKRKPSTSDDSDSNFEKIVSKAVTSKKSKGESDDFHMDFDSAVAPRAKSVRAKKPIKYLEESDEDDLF

[6] = tested on: MDA-MB-231; assay: Growth inhibition of human MDA-MB-231 cells; format: functional
[7] = tested on: HL-60(TB); assay: Growth inhibition of human HL-60(TB) cells; format: functional

| Structure (SMILES) | IC50 [1] [µM] | IC50 [2] [µM] | inhibition [3] | IC50 [4] [µM] | inhibition [5] | GI50 [6] [µM] | GI50 [7] [µM] |
| --- | --- | --- | --- | --- | --- | --- | --- |
| C=C(C)[C@@H]1CC[C@]2(C(=O)O)CC[C@]3(C)[C@H](CC[C@@H]4[C@@]5(C)CC[C@H](OC(=O)Nc6ccc(-c7ccccc7)cc6)C(C)(C)[C@@H]5CC[C@]43C)[C@@H]12 | > 25 | > 25 | inactive | > 25 | Active |  |  |
| COc1cc([C@@H]2c3cc4c(cc3[C@@H](O[C@@H]3O[C@@H]5CO[C@@H](C)O[C@H]5[C@H](O)[C@H]3O)[C@H]3COC(=O)[C@H]23)OCO4)cc(OC)c1O [ETOPOSIDE] |  |  |  | 1.3 | Active |  |  |
| C=CCNC(=O)O[C@H]1CC[C@]2(C)[C@H]3CC[C@@H]4[C@H]5[C@H](C(=C)C)CC[C@]5(C(=O)O)CC[C@@]4(C)[C@]3(C)CC[C@H]2C1(C)C | 0.65 | 17.7 | inactive | 17.6 | Active |  |  |
| C=C(C)[C@@H]1CC[C@]2(C(=O)O)CC[C@]3(C)[C@H](CC[C@@H]4[C@@]5(C)CC[C@H](O)C(C)(C)[C@@H]5CC[C@]43C)[C@@H]12 [BETULINIC ACID] | 15.2 | 13.5 | inactive | 10.5 | inactive | 3.98 | 3.16 |
| C=C(C)[C@@H]1CC[C@]2(C(=O)O)CC[C@]3(C)[C@H](CC[C@@H]4[C@@]5(C)CC[C@H](OC(=O)Nc6cccc7ccccc67)C(C)(C)[C@@H]5CC[C@]43C)[C@@H]12 | > 25 | > 25 | inactive | > 25 | Active |  |  |
| C=C(C)[C@@H]1CC[C@]2(C(=O)O)CC[C@]3(C)[C@H](CC[C@@H]4[C@@]5(C)CC[C@H](OC(=O)NCc6ccccc6)C(C)(C)[C@@H]5CC[C@]43C)[C@@H]12 | 0.45 | 22.2 | Active | > 25 | Active |  |  |
| CC[C@@]1(O)C(=O)OCc2c1cc1n(c2=O)Cc2cc3ccccc3nc2-1 [CAMPTOTHECIN] |  | 0.13 |  | 0.16 |  |  |  |
| CC1(C)[C@@H](O)CC[C@]2(C)[C@H]3CC[C@@H]4[C@H]5[C@H]([C@]6(C)CO6)CC[C@]5(C(=O)O)CC[C@@]4(C)[C@]3(C)CC[C@@H]12 | 4.08 | > 25 | inactive | > 25 | inactive |  |  |
| C[C@H](C=O)[C@@H]1CC[C@]2(C(=O)O)CC[C@]3(C)[C@H](CC[C@@H]4[C@@]5(C)CC[C@H](O)C(C)(C)[C@@H]5CC[C@]43C)[C@@H]12 | 0.17 | > 25 | Active | > 25 | inactive |  |  |
| C=C(C=O)[C@@H]1CC[C@]2(C(=O)O)CC[C@]3(C)[C@H](CC[C@@H]4[C@@]5(C)CC[C@H](O)C(C)(C)[C@@H]5CC[C@]43C)[C@@H]12 | 1.37 | 4.38 | Active | 14.9 | inactive |  |  |
| C=C(C)[C@@H]1CC[C@]2(C(=O)O)CC[C@]3(C)[C@H](CC[C@@H]4[C@@]5(C)CC[C@H](OS(=O)(=O)c6ccccc6)C(C)(C)[C@@H]5CC[C@]43C)[C@@H]12 | 0.8 | 21.3 | inactive | 6.84 | Active |  |  |
| C=C(C)[C@@H]1CC[C@]2(C(O)=S)CC[C@]3(C)[C@H](CC[C@@H]4[C@@]5(C)CCC(=O)C(C)(C)[C@@H]5CC[C@]43C)[C@@H]12 | > 25 | > 25 | inactive | > 25 | inactive |  |  |
| C=C(C)[C@@H]1CC[C@]2(C(=O)O)CC[C@]3(C)[C@H](CC[C@@H]4[C@@]5(C)CCC(=O)C(C)(C)[C@@H]5CC[C@]43C)[C@@H]12 [BETUNOLIC ACID] | 9.77 | 2.61 | inactive | 19.2 | inactive |  |  |
| C=C(C)[C@@H]1CC[C@]2(C(=O)NS(=O)(=O)c3ccccc3)CC[C@]3(C)[C@H](CC[C@@H]4[C@@]5(C)CC[C@H](OC(=O)NS(=O)(=O)c6ccccc6)C(C)(C)[C@@H]5CC[C@]43C)[C@@H]12 | 0.92 | 13.3 | Active | 17.4 | Active |  |  |
| C=C(C)[C@@H]1CC[C@]2(C(O)=S)CC[C@]3(C)[C@H](CC[C@@H]4[C@@]5(C)CC[C@H](OP(=S)(S)c6ccc(OC)cc6)C(C)(C)[C@@H]5CC[C@]43C)[C@@H]12 (stereo partly specified) | 9.83 | > 25 | Active | > 25 | Active |  |  |
